In ChEMBL document CHEMBL4177557, “Anti-inflammatory Flavan-3-ol-dihydroretrochalcones from Daemonorops draco” (J Nat Prod, 2017):

Key:
Neutrophil [1] = assay: Inhibition of fMLP/CB-induced elastase release in human neutrophils; format: functional, cell-based
Method in brief: (§1)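 Isolated human neutrophils stimulated with fMLP plus cytochalasin B. Superoxide measured as SOD-inhibitable ferricytochrome c reduction. Azurophilic degranulation measured as elastase release. IC50, the concentration giving 50% inhibition, calculated by computer; mean ± SEM, n = 3–5; Student's t test.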

Neutrophil [2] = assay: Inhibition of fMLP/CB-induced superoxide anion production in human neutrophils assessed as SOD-based ferricytochrome c reduction assay; format: functional, cell-based; method in brief: as §1

IC50 (Neutrophil [1])	IC50 (Neutrophil [2])	Compound
4.5 µM	3.1 µM	COC1=CC(=O)C(C)=C2O[C@]3(c4ccccc4)Oc4cc(O)c(C)c(OC)c4[C@@H]([C@H]3O)[C@]12CCC(=O)c1ccccc1
> 10 µM	> 10 µM	COC1=CC(=O)[C@]2(C)C(=O)[C@@]1(CCC(=O)c1ccccc1)[C@H]1c3c(cc(O)c(C)c3OC)O[C@]2(c2ccccc2)[C@@H]1O
> 10 µM	> 10 µM	COC1=C(CCC(=O)c2ccccc2)C(=O)[C@@H]2C(=O)[C@H]1[C@H]1c3c(cc(O)c(C)c3OC)O[C@]2(c2ccccc2)[C@@H]1O
1.5 µM	0.4 µM	O=c1cc(N2CCOCC2)oc2c(-c3ccccc3)cccc12 [LY-294002]
